Experimental data as given in ChEMBL document CHEMBL1138431, “Synthesis and cytotoxic activities of 4,5-diarylisoxazoles” (Bioorg Med Chem Lett, 2007).

Tests used:
HepG2 [1] = assay: Cytotoxicity against human HepG2 cells; assay type: functional, cell-based
Outline: (§1)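 Cells were grown under previously described culture conditions and tested in an MTT colorimetric assay.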

HeLa = assay: Cytotoxicity against human HeLa cells; assay type: functional, cell-based; outline: as §1
HepG2 [2] = assay: Cell cycle arrest in human HepG2 cells assessed as accumulation at S phase at 10 nM after 24 hrs relative to control
HepG2 [3] = assay: Cell cycle arrest in human HepG2 cells assessed as accumulation at G2/M phase at 10 nM after 24 hrs relative to control
[4] = Cytotoxicity against human […] cells; assay type: functional, cell-based; outline: as §1
HepG2 [5] = assay: Cell cycle arrest in human HepG2 cells assessed as accumulation at G0/G1 phase at 10 nM after 24 hrs relative to control

**Q.** For `COc1ccc(/C=C\c2cc(OC)c(OC)c(OC)c2)cc1O` [COMBRETASTATIN A4], which IC50 (HepG2 [1]) is on record?
**A.** Its IC50 is 0.14 nM.

**Q.** What about the IC50 (HeLa) of the same molecule?
**A.** Its IC50 is 2.75 nM.

**Q.** What about the Activity (HepG2 [2]) of the same molecule?
**A.** Its Activity is 19%.

**Q.** And the Activity (HepG2 [3])?
**A.** Its Activity is 79.3%.

**Q.** And the IC50 [4]?
**A.** The IC50 was 0.01 nM.

**Q.** And the Activity (HepG2 [5])?
**A.** Its Activity is 1.68%.

**Q.** With `COc1ccc(-c2cnoc2-c2cc(OC)c(OC)c(OC)c2)cc1N` as the molecule, how does the IC50 (HepG2 [1]) read?
**A.** The IC50 was 0.065 nM.

**Q.** What about the IC50 (HeLa) of the same molecule?
**A.** Its IC50 is 0.022 nM.

**Q.** And the Activity (HepG2 [2])?
**A.** Its Activity is 27.4%.

**Q.** And the Activity (HepG2 [3])?
**A.** The Activity was 69.8%.

**Q.** What about the IC50 [4] of the same molecule?
**A.** The IC50 was 0.135 nM.

**Q.** What about the Activity (HepG2 [5]) of the same molecule?
**A.** The Activity was 2.81%.
